# From PubChem BioAssay
# KCNK3 inh: human KCNK3 channel inhibition, primary screen | B-score at 10 µM | 0.84% of 340,000 active | O14649 | CHO-KCNK3 thallium flux, FluxOR fluorescence; hits give low values;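 active = B-score under library mean minus 4 SD, starting fluorescence ratio at most library mean plus 5 SD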;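 also: more negative B-score means stronger inhibition of thallium flux through KCNK3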
# hERG protect: shields human hERG channel from block by proarrhythmic agents | Q12809 | CHO-hERG, FluxOR thallium flux, dofetilide IC70 present | activation (rescue from dofetilide block), less the hit threshold, % at 10 µM | 0.51% of 310,000 active;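 active = activation above the mean of controls blocked by dofetilide plus 5 SD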;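 also: thallium influx through hERG after potassium depolarization seen as dye fluorescence rise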
# KCNQ1 pot: human KCNQ1 channel potentiation or activation; P51787; CHO-K1 KCNQ1, thallium flux FluxOR fluorescence; hits give high values; B-score at 10 µM; 0.35% of 310,000 active; AID 2648;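 active = fluorescence ratio B-score, a plate-corrected score, at least three library SD, with initial intensity B-score within 5 SD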
#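 Assay system: stable KCNQ1 CHO-K1 line; medium: assay buffer, equal DMSO in all wells; timing: 90 min dye loading and 20 min compound exposure, both at room temperature; technique: kinetic FluxOR thallium fluorescence, 10-s 1-Hz baseline, 110-s post-stimulus read; read-out basis: B score of baseline-normalized fluorescence ratio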
# KCNQ1 block: inhibitors of human KCNQ1 potassium channel; CHO-K1 KCNQ1, FluxOR thallium flux fluorescence; hits give high values; P51787; 1.3% of 310,000 active; B-score at 10 µM; AID 2642;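 active = compounds whose thallium flux B-score, printed positive for inhibition, exceeds three library SD while starting fluorescence stays within three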;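 also: channel opened by potassium depolarization with thallium stimulus after 20 min compound exposure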
# KCNK9 inh: human KCNK9 channel inhibition | B-score at 10 µM | Q9NPC2 | AID 488922 | HEK293 KCNK9, FluxOR thallium flux fluorescence; hits give low values | 1.2% of 310,000 active;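 active = ratio B-score over 3 SD below the library mean, with starting fluorescence within 5 SD of its mean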;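 also: negative B-score means less thallium flux so channel inhibition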
# Kir21 inh: blocks the mouse Kir2.1 inward-rectifier potassium channel; P35561; HEK293-Kir2.1, FluxOR thallium flux fluorescence; hits give low values; B-score at 10 µM; 0.85% of 310,000 active; AID 1672;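 active = fluorescence ratio B-score at or below minus 3 SD of library scores, with starting-brightness B-score within 2 SD, cut at about -4.2 in these data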;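 also: channel flux triggered by added potassium and thallium sulfate stimulus; B-score of peak minus minimum fluorescence over baseline after thallium stimulus; more negative B-score means stronger Kir2.1 block with less thallium influx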
# Target sequence (P35561 whole entry, looked up): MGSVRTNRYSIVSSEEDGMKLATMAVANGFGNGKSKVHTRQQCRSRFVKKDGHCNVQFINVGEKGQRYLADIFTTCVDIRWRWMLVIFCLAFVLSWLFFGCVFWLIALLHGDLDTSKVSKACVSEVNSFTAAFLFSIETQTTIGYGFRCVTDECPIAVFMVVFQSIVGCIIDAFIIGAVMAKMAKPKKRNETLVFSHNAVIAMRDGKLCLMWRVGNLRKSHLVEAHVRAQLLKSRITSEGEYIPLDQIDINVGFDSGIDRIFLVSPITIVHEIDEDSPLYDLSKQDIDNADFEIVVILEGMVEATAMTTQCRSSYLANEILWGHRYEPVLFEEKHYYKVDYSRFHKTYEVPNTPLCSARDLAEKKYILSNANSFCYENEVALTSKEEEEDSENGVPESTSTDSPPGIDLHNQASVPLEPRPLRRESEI
# A number is an active result; i = inactive; nt = no result shown. Most compounds without a hit are left out; they make up all but 3.7% or so of the library.
SMILES,KCNK3 inh,hERG protect,KCNQ1 pot,KCNQ1 block,KCNK9 inh,Kir21 inh
O=C(CN1CCN(Cc2ccccc2Cl)C1=O)N1CCCCCC1,i,i,i,i,i,i
O=C(N/N=C/c1ccc([N+](=O)[O-])o1)C1CC1,i,i,i,i,i,i
O=C(c1ccccc1)c1coc2ccc(O)c(CN3CCOCC3)c12,i,i,i,i,i,-6.3
COc1ccc(N=c2oc3cc(O)ccc3cc2C(=O)Nc2ccccn2)cc1OC,i,i,i,9,-6.84,i
CCn1cc(C(=O)Nc2ncccc2O)c(=O)c2cc(F)c(N3CCN(C(=O)c4ccco4)CC3)cc21,i,i,i,i,i,i
CN(Cc1ccc(F)cc1)C(=O)c1sccc1-c1ccccc1,i,i,i,i,i,-7.8
Fc1ccc(-c2nc3c(Cl)cc(C(F)(F)F)cn3c2Cl)cc1,i,i,i,i,i,i
COc1cccc(NC(=O)c2ccc(NC(=O)C(C)(C)C)cc2)c1,i,i,i,i,i,i
CCn1c2ccccc2c2cc(NC(=O)c3coc(=O)c(Br)c3)ccc21,nt,i,i,i,-8.81,i
COCCN(C)Cc1nc(C(c2ccccc2)c2ccccc2)no1,i,i,i,i,i,i
O=C(CSc1nnc(-c2cccnc2)n1Cc1ccco1)c1ccc2ccccc2c1,i,i,i,i,i,i
CCSc1nnc(-c2ccc(C)cc2)c2ccccc12,i,i,i,i,-7.04,i
Cc1cc(-c2nnc(SCC(=O)Nc3c(C)cccc3C)n2N)n[nH]1,i,i,i,i,i,i
Cc1c(Cl)cnc(NC(=O)COC(=O)[C@H](C)NC(=O)c2ccccc2)c1Cl,i,nt,nt,nt,nt,nt
N=C1/C(=C/c2cccs2)C(=O)N=C2SN=C(SCc3ccccc3)N12,i,i,i,i,i,i
CCCCCCCN1C(Nc2ccccc2)=NC[C@@H]1Cc1ccccc1,i,i,i,7,i,-5.63
CC(C)N1CCc2c(sc(NC(=O)c3nc4ccccc4s3)c2C(N)=O)C1,i,i,i,i,i,i
O=C(CCCc1ccccn1)c1ccc(-c2ccccc2)cc1,i,nt,nt,nt,nt,nt
Cc1ccc(C(=O)N2CCCC(C(=O)c3cc(F)ccc3F)C2)s1 (configuration not stated),i,i,i,i,i,-5
Cc1ccc(OC(C)C(=O)N2CCCc3ccccc32)cc1 (configuration not stated),i,i,i,i,i,-5.48
O=C1N=C(N2CCC(Cc3ccccc3)CC2)S/C1=C/c1cn[nH]c1-c1ccccc1,i,i,i,9,i,i
CCc1ccc(-n2cc(-c3ccc(F)cc3)[n+]3c2SCCC3)cc1,i,i,i,6,i,i
CCn1c(=O)c2cc(C(=O)N(C)c3ccc(OC)cc3OC)sc2c2ccccc21,i,i,i,i,i,i
Cc1nn(CC(=O)NCCCN2C(C)CCCC2C)c(=O)c2cc3occc3n12 (configuration not stated),i,i,i,i,i,i
CN(CCCCCCN(C)Cc1ccccc1O)Cc1ccccc1O,i,i,i,i,i,-5.15
SMILES,KCNK3 inh,hERG protect,KCNQ1 pot,KCNQ1 block,KCNK9 inh,Kir21 inh
COc1ccc(/C=N\NC(=O)c2ccccc2F)cc1COc1ccc(F)cc1F,i,i,i,i,i,i
CS(=O)(=O)Cc1ccc(C(=O)N2CCCC2c2cccs2)cc1 (configuration not stated),i,i,i,i,i,i
CC(NC(=O)c1cc(COc2ccccc2)on1)c1nccs1 (configuration not stated),i,i,i,i,i,i
COC(=O)c1ccc2c(c1)C(C)(C)C(/C=C/c1ccc(O)cc1)=[N+]2C,i,i,i,i,i,i
CCOC(=O)c1sc(NC(=O)c2ccc(OC(C)=O)cc2)nc1C,i,i,13,i,i,i
O=C(NN1CCOCC1)c1cccc(Cl)c1,i,i,i,i,i,i
